Measurements: ChEMBL document CHEMBL5724801, “EUbOPEN Chemogenomics Library - Multiplex” (2024)
Several values for one entry are separate records, joined by “and”; a condition that tells them apart may be missing. Identical values can stand only once.

System: U2OS
Assay: Multiplex assay against U2OS
Assay type: toxicity, cell-based
Settings: human
How it was run: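 Cells were classed with CellPathfinder machine-learning gating, first as Hoechst high-intensity objects or normal cells, then (normal cells) as healthy, pyknosed or fragmented nuclei, and finally (pyknosed cells) as mitotic or apoptotic. Staining of live cells at seeding used Hoechst33342, BioTracker Green Microtubule Cytoskeleton Dye, MitoTracker Red and Annexin V Alexa Fluor 680, with imaging on a CQ1 microscope at 37°C and 5% CO2 after compound addition. Tubulin, mitochondrial-mass and membrane-permeability phenotypes are per cents of healthy-nucleus cells.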

[1] = 12 h, 1 µM, compound concentration 1 uM
[2] = 12 h, 10 µM, compound concentration 10 uM
[3] = 24 h, 1 µM, compound concentration 1 uM
[4] = 24 h, 10 µM, compound concentration 10 uM
[5] = 48 h, 1 µM, compound concentration 1 uM
[6] = 48 h, 10 µM, compound concentration 10 uM

COc1cc(NC(=O)CCN2CCC(OC(=O)Nc3ccccc3-c3ccccc3)CC2)c(Cl)cc1CNC[C@H](O)c1ccc(O)c2[nH]c(=O)ccc12 [BATEFENTEROL]
Population Apoptotic (%) [1]: 68% and 85% | Population Fragmented Nuclei (%) [1]: 29% and 14% | Population Healthy Nuclei (%) [1]: 49% and 78% | Population Hoechst High Intensity Objects (%) [1]: 4% and 1% | Population Membrane Permeable-Phenotype (%) [1]: 5% and 9% | Population Mitochondria Different-Phenotype (%) [1]: 5% and 6% | Population Mitotic Cells (%) [1]: 31% and 14% | Population Normal (%) [1]: 95% and 98% | Population Pyknosed Nuclei (%) [1]: 21% and 7% | Population Tubulin-Different-Phenotype (%) [1]: 4% and 7% | Total Cell Count [1]: 159 and 98 | Population Apoptotic (%) [2]: 72% and 88% | Population Fragmented Nuclei (%) [2]: 37% and 18% | Population Healthy Nuclei (%) [2]: 44% and 59% | Population Hoechst High Intensity Objects (%) [2]: 6% and 7% | Population Membrane Permeable-Phenotype (%) [2]: 60% and 57% | Population Mitochondria Different-Phenotype (%) [2]: 67% and 95% | Population Mitotic Cells (%) [2]: 27% and 11% | Population Normal (%) [2]: 93% and 92% | Population Pyknosed Nuclei (%) [2]: 18% and 22% | Population Tubulin-Different-Phenotype (%) [2]: 75% and 97% | Total Cell Count [2]: 196 and 82 | Population Apoptotic (%) [3]: 74% and 100% | Population Fragmented Nuclei (%) [3]: 27% and 12% | Population Healthy Nuclei (%) [3]: 55% and 75% | Population Hoechst High Intensity Objects (%) [3]: 2% and 1% | Population Membrane Permeable-Phenotype (%) [3]: 9% and 5% | Population Mitochondria Different-Phenotype (%) [3]: 9% and 6% | Population Mitotic Cells (%) [3]: 25% and 0% | Population Normal (%) [3]: 97% and 98% | Population Pyknosed Nuclei (%) [3]: 17% and 11% | Population Tubulin-Different-Phenotype (%) [3]: 5% and 2% | Total Cell Count [3]: 182 and 103 | Population Apoptotic (%) [4]: 79% and 73% | Population Fragmented Nuclei (%) [4]: 38% and 29% | Population Healthy Nuclei (%) [4]: 38% and 42% | Population Hoechst High Intensity Objects (%) [4]: 4% and 9% | Population Membrane Permeable-Phenotype (%) [4]: 32% and 52% | Population Mitochondria Different-Phenotype (%) [4]: 59% and 91% | Population Mitotic Cells (%) [4]: 20% and 26% | Population Normal (%) [4]: 95% and 90% | Population Pyknosed Nuclei (%) [4]: 22% and 27% | Population Tubulin-Different-Phenotype (%) [4]: 44% and 91% | Total Cell Count [4]: 199 and 93 | Population Apoptotic (%) [5]: 82% and 85% | Population Fragmented Nuclei (%) [5]: 26% and 17% | Population Healthy Nuclei (%) [5]: 54% and 64% | Population Hoechst High Intensity Objects (%) [5]: 3% and 4% | Population Membrane Permeable-Phenotype (%) [5]: 3% | Population Mitochondria Different-Phenotype (%) [5]: 5% and 1% | Population Mitotic Cells (%) [5]: 17% and 14% | Population Normal (%) [5]: 96% and 95% | Population Pyknosed Nuclei (%) [5]: 19% and 17% | Population Tubulin-Different-Phenotype (%) [5]: 3% and 1% | Total Cell Count [5]: 242 and 123 | Population Apoptotic (%) [6]: 92% and 94% | Population Fragmented Nuclei (%) [6]: 41% and 29% | Population Healthy Nuclei (%) [6]: 39% and 32% | Population Hoechst High Intensity Objects (%) [6]: 6% and 10% | Population Membrane Permeable-Phenotype (%) [6]: 31% and 38% | Population Mitochondria Different-Phenotype (%) [6]: 43% and 70% | Population Mitotic Cells (%) [6]: 7% and 5% | Population Normal (%) [6]: 93% and 89% | Population Pyknosed Nuclei (%) [6]: 18% and 37% | Population Tubulin-Different-Phenotype (%) [6]: 23% and 48% | Total Cell Count [6]: 221 and 105

CC(C)(c1ccc(O)cc1)c1ccc(O)cc1 [BISPHENOL A]
Population Apoptotic (%) [1]: 38.24% and 39.39% | Population Fragmented Nuclei (%) [1]: 2.9% and 4.3% | Population Healthy Nuclei (%) [1]: 88.13% and 77.96% | Population Hoechst High Intensity Objects (%) [1]: 0% | Population Membrane Permeable-Phenotype (%) [1]: 0.3% and 2.76% | Population Mitochondria Different-Phenotype (%) [1]: 0.3% and 6.21% | Population Mitotic Cells (%) [1]: 61.76% and 60.61% | Population Normal (%) [1]: 100% | Population Pyknosed Nuclei (%) [1]: 8.97% and 17.74% | Population Tubulin-Different-Phenotype (%) [1]: 0.9% and 0.69% | Total Cell Count [1]: 379 and 186 | Population Apoptotic (%) [2]: 50% and 47.62% | Population Fragmented Nuclei (%) [2]: 2.17% and 6.45% | Population Healthy Nuclei (%) [2]: 87.31% and 80% | Population Hoechst High Intensity Objects (%) [2]: 0% | Population Membrane Permeable-Phenotype (%) [2]: 0.71% and 4.03% | Population Mitochondria Different-Phenotype (%) [2]: 0.35% and 6.45% | Population Mitotic Cells (%) [2]: 50% and 52.38% | Population Normal (%) [2]: 100% | Population Pyknosed Nuclei (%) [2]: 10.53% and 13.55% | Population Tubulin-Different-Phenotype (%) [2]: 1.42% and 0% | Total Cell Count [2]: 323 and 155 | Population Apoptotic (%) [3]: 49.02% and 57.14% | Population Fragmented Nuclei (%) [3]: 2% and 2.2% | Population Healthy Nuclei (%) [3]: 87.82% and 85.46% | Population Hoechst High Intensity Objects (%) [3]: 0% | Population Membrane Permeable-Phenotype (%) [3]: 1.59% and 3.61% | Population Mitochondria Different-Phenotype (%) [3]: 0% and 5.67% | Population Mitotic Cells (%) [3]: 50.98% and 42.86% | Population Normal (%) [3]: 100% | Population Pyknosed Nuclei (%) [3]: 10.18% and 12.33% | Population Tubulin-Different-Phenotype (%) [3]: 0.68% and 0% | Total Cell Count [3]: 501 and 227 | Population Apoptotic (%) [4]: 38.3% and 22.58% | Population Fragmented Nuclei (%) [4]: 2.34% and 3.03% | Population Healthy Nuclei (%) [4]: 86.68% and 81.31% | Population Hoechst High Intensity Objects (%) [4]: 0% | Population Membrane Permeable-Phenotype (%) [4]: 0.54% and 5.59% | Population Mitochondria Different-Phenotype (%) [4]: 0.81% and 6.21% | Population Mitotic Cells (%) [4]: 61.7% and 77.42% | Population Normal (%) [4]: 100% | Population Pyknosed Nuclei (%) [4]: 10.98% and 15.66% | Population Tubulin-Different-Phenotype (%) [4]: 0.54% and 0.62% | Total Cell Count [4]: 428 and 198 | Population Apoptotic (%) [5]: 38.64% and 58.54% | Population Fragmented Nuclei (%) [5]: 3.22% and 4.97% | Population Healthy Nuclei (%) [5]: 87.66% and 84.29% | Population Hoechst High Intensity Objects (%) [5]: 0% | Population Membrane Permeable-Phenotype (%) [5]: 0.36% and 2.17% | Population Mitochondria Different-Phenotype (%) [5]: 0.24% and 4.66% | Population Mitotic Cells (%) [5]: 61.36% and 41.46% | Population Normal (%) [5]: 100% | Population Pyknosed Nuclei (%) [5]: 9.13% and 10.73% | Population Tubulin-Different-Phenotype (%) [5]: 0.47% and 0% | Total Cell Count [5]: 964 and 382 | Population Apoptotic (%) [6]: 36.49% and 60% | Population Fragmented Nuclei (%) [6]: 2.4% and 2.31% | Population Healthy Nuclei (%) [6]: 88.73% and 86.13% | Population Hoechst High Intensity Objects (%) [6]: 0% | Population Membrane Permeable-Phenotype (%) [6]: 1.22% and 3.02% | Population Mitochondria Different-Phenotype (%) [6]: 0.27% and 2.68% | Population Mitotic Cells (%) [6]: 63.51% and 40% | Population Normal (%) [6]: 100% | Population Pyknosed Nuclei (%) [6]: 8.87% and 11.56% | Population Tubulin-Different-Phenotype (%) [6]: 0.68% and 1.34% | Total Cell Count [6]: 834 and 346

O=C(O)CCC/C=C\CC1C(O)CC(O)C1/C=C/C(O)COc1cccc(Cl)c1 (stereo unspecified) [CLOPROSTENOL]
Population Apoptotic (%) [1]: 77% and 75% | Population Fragmented Nuclei (%) [1]: 30% and 11% | Population Healthy Nuclei (%) [1]: 60% and 82% | Population Hoechst High Intensity Objects (%) [1]: 3% and 0% | Population Membrane Permeable-Phenotype (%) [1]: 2% and 6% | Population Mitochondria Different-Phenotype (%) [1]: 0% and 3% | Population Mitotic Cells (%) [1]: 22% and 25% | Population Normal (%) [1]: 96% and 100% | Population Pyknosed Nuclei (%) [1]: 9% and 6% | Population Tubulin-Different-Phenotype (%) [1]: 1% and 2% | Total Cell Count [1]: 201 and 129 | Population Apoptotic (%) [2]: 92% and 45% | Population Healthy Nuclei (%) [2]: 60% and 81% | Population Hoechst High Intensity Objects (%) [2]: 2% and 0% | Population Membrane Permeable-Phenotype (%) [2]: 8% and 9% | Population Mitochondria Different-Phenotype (%) [2]: 1% and 6% | Population Normal (%) [2]: 97% and 100% | Population Pyknosed Nuclei (%) [2]: 10% and 8% | Population Tubulin-Different-Phenotype (%) [2]: 3% | Total Cell Count [2]: 272 and 131 | Population Apoptotic (%) [3]: 81% and 75% | Population Fragmented Nuclei (%) [3]: 24% and 15% | Population Healthy Nuclei (%) [3]: 63% and 77% | Population Hoechst High Intensity Objects (%) [3]: 1% and 0% | Population Membrane Permeable-Phenotype (%) [3]: 4% and 6% | Population Mitochondria Different-Phenotype (%) [3]: 2% | Population Mitotic Cells (%) [3]: 18% and 25% | Population Normal (%) [3]: 98% and 100% | Population Pyknosed Nuclei (%) [3]: 11% and 7% | Population Tubulin-Different-Phenotype (%) [3]: 2% and 4% | Total Cell Count [3]: 237 and 157 | Population Apoptotic (%) [4]: 90% and 70% | Population Fragmented Nuclei (%) [4]: 23% and 11% | Population Healthy Nuclei (%) [4]: 66% and 82% | Population Hoechst High Intensity Objects (%) [4]: 2% and 0% | Population Membrane Permeable-Phenotype (%) [4]: 7% and 11% | Population Mitochondria Different-Phenotype (%) [4]: 2% and 4% | Population Mitotic Cells (%) [4]: 10% and 30% | Population Normal (%) [4]: 97% and 100% | Population Pyknosed Nuclei (%) [4]: 10% and 5% | Population Tubulin-Different-Phenotype (%) [4]: 3% and 4% | Total Cell Count [4]: 306 and 177 | Population Apoptotic (%) [5]: 89% and 81% | Population Fragmented Nuclei (%) [5]: 20% and 11% | Population Healthy Nuclei (%) [5]: 70% and 81% | Population Hoechst High Intensity Objects (%) [5]: 1% and 0% | Population Membrane Permeable-Phenotype (%) [5]: 2% and 6% | Population Mitochondria Different-Phenotype (%) [5]: 1% and 3% | Population Mitotic Cells (%) [5]: 10% and 18% | Population Normal (%) [5]: 98% and 99% | Population Pyknosed Nuclei (%) [5]: 8% and 7% | Population Tubulin-Different-Phenotype (%) [5]: 0% and 2% | Total Cell Count [5]: 344 and 229 | Population Apoptotic (%) [6]: 91% and 84% | Population Fragmented Nuclei (%) [6]: 18% and 12% | Population Healthy Nuclei (%) [6]: 67% and 82% | Population Hoechst High Intensity Objects (%) [6]: 3% and 2% | Population Membrane Permeable-Phenotype (%) [6]: 6% and 10% | Population Mitochondria Different-Phenotype (%) [6]: 1% and 2% | Population Mitotic Cells (%) [6]: 8% and 15% | Population Normal (%) [6]: 96% and 97% | Population Pyknosed Nuclei (%) [6]: 14% and 5% | Population Tubulin-Different-Phenotype (%) [6]: 4% | Total Cell Count [6]: 396 and 246
